Screening results (PubChem BioAssay)
This is a sample that favours compounds with a hit; in the whole collection about 0.88% have one here.
APJ antagonist: blocks the human apelin receptor APJ; inhibition, % at 20 µM; CHO-K1 APJ beta-arrestin complementation, luminescence; 0.32% of 330,000 active; P35414;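 active = inhibition above about 40% at 20 µM, limit read from the data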;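 note: cells challenged with 10 nM apelin-13 agonist together with compound; plate controls were apelin-13 plus DMSO wells for no effect and DMSO wells lacking apelin-13 for full effect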
APJ ag: APJ receptor agonism. P35414. CHO-K1 APJ PathHunter beta-arrestin, luminescence; 0% DMSO wells, 100% apelin. activation, % at 20 µM. 0.11% of 330,000 active;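 active = activation more than six SD over the plate average, tested at 20 µM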;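 note: 0% = DMSO alone and 100% = apelin-13 at 10 nM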
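Assay system: engineered CHO-K1 APJ arrestin reporter cells; Amount: 1000 CHO-K1 reporter cells seeded per well; Dosing: one dose, 20 µM compound, 1% DMSO; Times: compound stimulation 90 min at 25 °C, detection 60 min; Measured by: luminescent beta-gal fragment complementation, chemiluminescent substrate; Read-out: APJ–arrestin association signal; Controls: DMSO vs Apelin-13 10 nM.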
CCR6 antagonist: antagonists of human CCR6 receptor; P51684; CHO-K1 CCR6 PathHunter beta-arrestin, luminescence, CCL20-stimulated; inhibition, % at 20 µM; 0.49% of 340,000 active; AID 493098;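 active = compounds whose inhibition of the agonist-driven luminescence signal at 20 µM reaches about 50%, limit read from the data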;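 note: cells stimulated with CCL20 at 14 nM final; plate controls were DMSO with CCL20 for no effect and DMSO without agonist for full effect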
Target sequence (P51684 whole entry, looked up): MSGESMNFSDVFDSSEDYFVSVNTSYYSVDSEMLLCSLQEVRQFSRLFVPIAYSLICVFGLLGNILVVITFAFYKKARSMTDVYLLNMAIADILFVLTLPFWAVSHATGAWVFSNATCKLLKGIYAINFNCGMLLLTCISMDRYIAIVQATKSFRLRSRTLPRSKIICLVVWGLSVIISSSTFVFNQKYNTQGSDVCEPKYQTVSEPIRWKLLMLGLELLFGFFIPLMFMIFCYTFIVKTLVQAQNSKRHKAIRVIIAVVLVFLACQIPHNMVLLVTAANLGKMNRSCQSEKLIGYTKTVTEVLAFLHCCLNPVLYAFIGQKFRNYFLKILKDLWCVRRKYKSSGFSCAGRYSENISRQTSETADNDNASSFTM
PKA-R1A activ: PKA-R1A complex activation | PKA-R1A dissociation, Cy5-IP20 fluorescence polarization; scaled: DMSO 0%, 113 µM cGMP 100% | activation, % at 11.4 µM | P00514+P68181 | 0.083% of 340,000 active;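 active = percent activation above the mean of all tested compounds plus 3 SD, cut at about 19% in these data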;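 note: higher means more PKAc released from R1A so a rise in polarization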
PKA-R2B act: PKA-R2B complex activation. P22694+P31323. PKA-R2B holoenzyme dissociation, Cy5-IP20 fluorescence polarization; R2B truncated from residue 108, S112A mutant; 0% DMSO only, 100% 113 µM cGMP. activation, % at 11.4 µM. 0.079% of 340,000 active;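 active = activation above a cutoff set at the mean over all compounds plus 3 SD, cut at about 18% in these data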;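 note: higher means more holoenzyme dissociation and a rise in polarization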
CXCR6 inh: inhibitors of human CXCR6 receptor | O00574 | CHO-K1 PathHunter CXCR6 beta-arrestin, luminescence | inhibition, % at 20 µM | 0.36% of 360,000 active; in the data active = inhibition above about 34%, passing the limit was not always enough;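 note: antagonist mode with CXCL16 agonist at 10 nM final; 0% = 10 nM CXCL16 with DMSO and 100% = unstimulated wells without agonist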
* marks the source's active call; other numbers are inactive results; . = not tested or not shown.

SMILES	APJ antagonist	APJ ag	CCR6 antagonist	PKA-R1A activ	PKA-R2B act	CXCR6 inh
COc1ccc(CCNC2=CC(=O)CCC2)cc1OC	.	.	.	.	.	4
Cc1ccc(S(=O)(=O)N(C)C[C@@H]2OCc3cn(nn3)CCCC(=O)N([C@H](C)CO)C[C@H]2C)cc1	.	.	.	.	.	-5
CCOCCCNC(=O)C1CCN(C(=O)Nc2ccc(Cl)cc2)CC1	26	-3	-21	-2	15	3
O=C(CCc1ccccc1)NNC(=S)Nc1ccc(F)cc1	4	0	3	-8	0	5
Oc1c(C(c2ccccn2)N2CCCCC2)cc(Cl)c2cccnc12 (stereo not given)	37	-8	63*	2	-3	26
CCn1c(SC(=O)NC2CCCCC2)nnc1-c1cccs1	-12	-2	51*	2	-12	15
CCOC(=O)[C@]12CCCC=C1N(Cc1ccco1)C(=O)[C@H](CC(=O)NCc1cccs1)C2	.	.	.	.	.	4
CC(C)C1Nc2c(O)cc(Cl)c([N+](=O)[O-])c2C2C=CCC21 (stereo not given)	.	.	50*	-1	-4	30
O=C1OC2(c3ccccc31)c1cc(I)c(O)c(I)c1Oc1c2cc(I)c(O)c1I	46*	-9	.	.	.	.
O=C(CN1c2ccccc2Sc2ccccc21)NNC(=O)Nc1cccc(Cl)c1	-42	4	-27	1	10	-3
COc1cc(SSc2cc(OC)cc([N+](=O)[O-])c2N)c(N)c([N+](=O)[O-])c1	-17	0	54*	-3	5	30
O=C(Cn1ccc2ccccc2c1=O)Nc1ccc2c(c1)OCO2	-5	-5	69*	10	1	-6
CCc1ccc(S(=O)(=O)/N=C2/C=C(Sc3ncn[nH]3)C(=O)c3ccccc32)cc1	.	.	.	-12	2	54*
O=C(CSC1=Nc2ccccc2C2CC=NN12)Nc1ccc2c(c1)OCO2 (stereo not given)	.	.	54*	-2	0	29
O=C(Cn1c(N2CCN(c3ccccc3)CC2)nc2ccccc21)c1ccccc1	23	-1	50*	-4	-1	26
COCCN=c1scc(-c2ccc3c(c2)NC(=O)CO3)n1/N=C(\C)c1ccc(O)cc1	0	-6	.	4	-6	56*
CCOc1cc(/C=N/N=C/c2ccc(O)c(OCC)c2)ccc1O	23	-4	8	-1	7	-2
COc1ccc2sc(-c3ccccc3OC)c(-c3ccc(SC)cc3)c2c1	.	.	.	.	.	8
CNC(CC(=O)c1ccc([N+](=O)[O-])cc1)C(Cl)(Cl)Cl (stereo not given)	.	.	.	-9	-1	90*
Brc1ccc(CNc2nc3ccccc3n2CCN2CCCCC2)cc1	13	2	30	-6	0	14
N#CC(C(=O)c1ccccc1)=C1SCCS1	12	-4	4	.	.	-7
CN(C)c1ncc(C2=C(Cl)C(=O)C(N3CCCC3)=C(Cl)C2=O)s1	-20	8	91*	7	-12	14
O=C1C=CC(=O)N1c1ccc(OC(F)F)cc1	.	.	.	0	0	103*
CCO[C@@H]1OC(C(=O)N2CCN(Cc3ccccc3)CC2)=C[C@H](c2ccc(Br)cc2)[C@H]1CCCO	7	-7	58*	-5	-6	48*
C/C(=N\NC(=O)c1cccc(O)c1)c1ccc(NC(=O)Cc2ccccc2)cc1	11	3	4	-10	1	-4
O=C1NC[C@H](CCCCN2C[C@H](Cc3ccc(O)cc3)N(CCC3CCCCC3)C(=O)C2=O)N(CCC2CCCCC2)C1=O	.	.	.	.	.	7
N=C1/C(=C\c2ccc(-c3ccc(C(=O)O)cc3)o2)C(=O)N=C2SC=C(c3ccccc3)N12	.	.	53*	-3	2	34
CCN(CC)c1ccc(/C=C(/C#N)c2nc3ccc(C)cc3[nH]2)c(OC(C)C)c1	27	-6	52*	-5	0	22
CC(C)(C)C(=O)NC1(C(F)(F)F)NC(=O)N(c2ccccc2F)C1=O (stereo not given)	4	-4	4	3	-5	-2
Cc1cccc(-c2nnc(SCC#N)n2-c2ccccc2)c1	6	-3	-2	-1	0	1
